Screens: PubChem, Broad Institute
CAL PDZ FP-1 – inhibitors of human CAL PDZ peptide binding. purified CAL PDZ, TMR-peptide fluorescence polarization, 1 h. inhibition, % at 20 µM. actives 0.02% (n = 330,000). AID 504414;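 active means highest replicate inhibition of at least 40%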
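Assay system – tagged CAL PDZ protein CerCALP, purified · Timing – 1 h at RT · Compound – single point, 20 µM · Measured by – fluorescence polarization from S- and P-plane intensities, G-factor corrected · Evaluation – inhibition from polarization loss · Probe or stimulus – TMR reporter peptide T*-PRC34 · Buffer or medium – pH 7.4 phosphate-saline buffer, reducing agent, detergent, IgG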
CAL PDZ FP-2 – CAL PDZ (human) peptide binding inhibition; purified CAL PDZ, TMR-peptide fluorescence polarization, 1 h; actives 0.92% (n = 300,000); AID 602252; inhibition, % at 24.9 µM;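 active means mean inhibition of at least 30% with at least half of replicates also reaching 30%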
ARNT TACC3 PPI – disrupts binding between human ARNT and TACC3; Q9Y6A5; AlphaScreen His-ARNT PAS-B/GST-TACC3 binding, luminescence; TACC3 fragment carries E629A point mutation; inhibition, % at 9.99 µM; actives 0.66% (n = 390,000); AID 623870;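 active means mean inhibition of replicates at least 50% and at least half of replicates each reaching 50%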
A number is an active result. A selection: hits, their analogues and other compounds. The true share with any hit is near 1.2%.

How did COc1ccc(S(=O)(=O)N/N=C(/C)c2cccc(NC(=O)c3ccccc3Cl)c2)cc1 do in these assays?
CAL PDZ FP-1: inactive; CAL PDZ FP-2: 43; ARNT TACC3 PPI: inactive

Results for CCNc1nc(OC)nc(N(OC)S(=O)(=O)c2ccc(C)cc2)n1 ?
CAL PDZ FP-2: 73.6; ARNT TACC3 PPI: inactive

What do the screens show for `CCOc1ccc(S(=O)(=O)Nc2cc(SCC(=O)O)c(O)c3ccccc23)cc1`?
CAL PDZ FP-1: inactive; CAL PDZ FP-2: inactive

Results for CCOc1cccc(N2CCN(CCNC(=O)Nc3ccc(C)cc3)CC2)c1C ?
CAL PDZ FP-1: inactive; CAL PDZ FP-2: 37; ARNT TACC3 PPI: inactive

Results for C[C@@H]1CN([C@@H](C)CO)C(=O)c2c(c3ccccc3n2C)-c2ccccc2CO[C@H]1CN(C)C(=O)c1ccccc1 ?
ARNT TACC3 PPI: inactive

How did CCc1nnc(NC(=O)CN2CCN(c3ccccc3F)CC2)s1 do in these assays?
CAL PDZ FP-1: inactive; CAL PDZ FP-2: 41; ARNT TACC3 PPI: inactive

What do the screens show for `CCC(=O)c1ccc(OCC(=O)OCC(=O)NCC2CCCO2)cc1` (stereo not drawn)?
CAL PDZ FP-1: inactive; CAL PDZ FP-2: inactive

What do the screens show for `Fc1ccccc1/C=N/Nc1ncnc2nc[nH]c12`?
CAL PDZ FP-1: inactive; CAL PDZ FP-2: inactive; ARNT TACC3 PPI: inactive

What do the screens show for `CCOc1ccc(Cn2c(=O)sc3ccccc32)cc1`?
CAL PDZ FP-1: inactive; CAL PDZ FP-2: inactive; ARNT TACC3 PPI: inactive

Results for COc1cc(NS(=O)(=O)c2ccc(C)cc2)c2ncccc2c1 ?
CAL PDZ FP-1: inactive; CAL PDZ FP-2: inactive; ARNT TACC3 PPI: inactive

What do the screens show for `O=C1C(=O)c2ccccc2C(O)=C1CCCCl`?
CAL PDZ FP-1: inactive; ARNT TACC3 PPI: 37

Results for CN(C)/C=C1\C(=O)NN=C1c1ccccc1 ?
CAL PDZ FP-1: inactive; CAL PDZ FP-2: inactive; ARNT TACC3 PPI: 28

Results for Cc1ccc(S(=O)(=O)N(C)C[C@H]2Oc3c(NC(=O)NC4CCCCC4)cccc3C(=O)N([C@@H](C)CO)C[C@H]2C)cc1 ?
ARNT TACC3 PPI: inactive

How did Cc1ccc(/C=N/Nc2nc3ccccc3[nH]2)s1 do in these assays?
CAL PDZ FP-1: inactive; CAL PDZ FP-2: inactive; ARNT TACC3 PPI: inactive

How did O=C(C[C@H]1C=C[C@@H](NC(=O)NC2CCCCC2)[C@H](CO)O1)NCc1ccccc1 do in these assays?
ARNT TACC3 PPI: inactive

What do the screens show for `COc1ccc(CNC(=O)C(c2ccco2)N(C(=O)CNS(=O)(=O)c2ccccc2)c2ccccc2C)cc1` (stereo not drawn)?
CAL PDZ FP-1: inactive; CAL PDZ FP-2: 91.8; ARNT TACC3 PPI: inactive

How did O=C(Nc1ccc2c(c1)CCC2)c1ccc(F)cc1 do in these assays?
CAL PDZ FP-1: inactive; CAL PDZ FP-2: inactive; ARNT TACC3 PPI: inactive

What do the screens show for `C[C@@H]1CN([C@H](C)CO)C(=O)c2cc(NC(=O)CCCN(C)C)ccc2O[C@@H](C)CCCCO[C@H]1CN(C)C(=O)Nc1ccccc1`?
ARNT TACC3 PPI: inactive

How did Cc1c(NC(=S)N/N=C/c2ccc(Br)cc2)c(=O)n(-c2ccccc2)n1C do in these assays?
CAL PDZ FP-1: inactive; CAL PDZ FP-2: inactive; ARNT TACC3 PPI: inactive

What do the screens show for `Cc1ccc(-c2nc3ccc([N+](=O)[O-])cc3[nH]2)cc1`?
CAL PDZ FP-1: inactive; ARNT TACC3 PPI: inactive

What do the screens show for `CCCNC(=O)C[C@H]1CC[C@H]2[C@@H](COC[C@@H](O)CN2C(=O)Nc2ccccc2OC)O1`?
ARNT TACC3 PPI: inactive

Results for O=C(Nc1ccc(F)cc1)N1CCN(C/C=C/c2ccccc2)CC1 ?
CAL PDZ FP-1: inactive; CAL PDZ FP-2: inactive; ARNT TACC3 PPI: inactive

What do the screens show for `O=C(CC(=O)N/N=C/c1ccccc1)NCc1ccccc1`?
CAL PDZ FP-1: inactive; CAL PDZ FP-2: 146.6; ARNT TACC3 PPI: inactive

Results for COc1ccc(Cl)cc1N1C(=O)c2cccnc2C1=O ?
CAL PDZ FP-1: inactive; CAL PDZ FP-2: inactive; ARNT TACC3 PPI: inactive

What do the screens show for `O=C(CC1C(=O)NCCN1Cc1cccc(F)c1)NCCCCCN1CCOCC1` (stereo not drawn)?
CAL PDZ FP-1: inactive; CAL PDZ FP-2: 48.3; ARNT TACC3 PPI: inactive

Results for C[C@H](CO)N1C[C@H](C)[C@H](CN(C)C(=O)Nc2cccc3ccccc23)Oc2ccc(NC(=O)Nc3cccc4ccccc34)cc2C1=O ?
ARNT TACC3 PPI: inactive
